Measurements taken from ChEMBL document CHEMBL3611989, “Discovery and characterization of aryl isonitriles as a new class of compounds versus methicillin- and vancomycin-resistant Staphylococcus aureus” (Eur J Med Chem, 2015).
≈ marks a conversion by molar mass, not a printed value.

How the values were obtained:
Staphylococcus aureus [1] = assay: Antimicrobial activity against methicillin-resistant Staphylococcus aureus USA200 assessed as reduction in bacterial growth incubated for 18 to 20 hrs at 37 degC by broth microdilution method; format: functional
How it was run: (§1)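 Modified CLSI broth microdilution. Bacterial suspension of about 1 × 10^5 CFU/mL in tryptic soy broth. Each agent was added in triplicate to the first row and serially diluted down the plate. Plates were incubated at 37 °C for 18-20 h. MIC was read as the lowest concentration with no visible growth.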

Staphylococcus aureus [2] = assay: Antimicrobial activity against methicillin-resistant Staphylococcus aureus NRS119 assessed as reduction in bacterial growth incubated for 18 to 20 hrs at 37 degC by broth microdilution method; format: functional; how it was run: as §1
Staphylococcus aureus [3] = assay: Antimicrobial activity against vancomycin-intermediate-resistant Staphylococcus aureus NRS1 assessed as reduction in bacterial growth incubated for 18 to 20 hrs at 37 degC by broth microdilution method; format: functional; how it was run: as §1
Staphylococcus aureus [4] = assay: Antimicrobial activity against vancomycin-resistant Staphylococcus aureus VRS2 assessed as reduction in bacterial growth incubated for 18 to 20 hrs at 37 degC by broth microdilution method; format: functional; how it was run: as §1
Staphylococcus aureus [5] = assay: Antimicrobial activity against methicillin-resistant Staphylococcus aureus USA700 assessed as reduction in bacterial growth incubated for 18 to 20 hrs at 37 degC by broth microdilution method; format: functional; how it was run: as §1
Staphylococcus aureus [6] = assay: Antimicrobial activity against methicillin-sensitive Staphylococcus aureus NRS72 assessed as reduction in bacterial growth incubated for 18 to 20 hrs at 37 degC by broth microdilution method; format: functional; how it was run: as §1
Staphylococcus aureus [7] = assay: Antimicrobial activity against methicillin-resistant Staphylococcus aureus USA500 assessed as reduction in bacterial growth incubated for 18 to 20 hrs at 37 degC by broth microdilution method; format: functional; how it was run: as §1
Staphylococcus aureus [8] = assay: Antimicrobial activity against methicillin-resistant Staphylococcus aureus USA100 assessed as reduction in bacterial growth incubated for 18 to 20 hrs at 37 degC by broth microdilution method; format: functional; how it was run: as §1
Staphylococcus aureus [9] = assay: Antimicrobial activity against methicillin-resistant Staphylococcus aureus USA300 assessed as reduction in bacterial growth incubated for 18 to 20 hrs at 37 degC by broth microdilution method; format: functional; how it was run: as §1
J774 [10] = format: cell-based; settings: mouse, j774, 2 h, 128 µM
J774 [11] = assay: Cytotoxicity against mouse J774 cells assessed as reduction in cell viability at 64 uM incubated for 2 hrs by MTS assay; format: cell-based; settings: j774, 2 h
How it was run: (§2)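 Murine J774 macrophages grown in DMEM with 10% FBS at 37 °C, 5% CO2. Compounds were tested in triplicate at 16, 32, 64 and 128 μM for 2 h, with DMSO-matched vehicle controls. MTS reagent was then added and absorbance read at OD490. Viability is given as percent of DMSO-treated cells (mean of triplicate ± standard deviation), compared by paired t-test (P < 0.05).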

J774 [12] = assay: Cytotoxicity against mouse J774 cells assessed as reduction in cell viability at 32 uM incubated for 2 hrs by MTS assay; format: cell-based; settings: j774, 2 h; how it was run: as §2

SMILES	MIC (Staphylococcus aureus [1]) [µM]	MIC (Staphylococcus aureus [2]) [µM]	MIC (Staphylococcus aureus [3]) [µM]	MIC (Staphylococcus aureus [4]) [µM]	MIC (Staphylococcus aureus [5]) [µM]	MIC (Staphylococcus aureus [6]) [µM]	MIC (Staphylococcus aureus [7]) [µM]	MIC (Staphylococcus aureus [8]) [µM]	MIC (Staphylococcus aureus [9]) [µM]	Activity (J774 [10])	Activity (J774 [11])	Activity (J774 [12])
[C-]#[N+]c1ccccc1-c1ccccc1	16 (≈ 2.87 µg/mL)	> 128	8 (≈ 1.43 µg/mL)	> 128	16 (≈ 2.87 µg/mL)	> 128	> 128	16 (≈ 2.87 µg/mL)	> 128	–	–	–
[C-]#[N+]c1ccccc1CP(=O)(OCC)OCC	128 (≈ 32.4 µg/mL)	> 128	128 (≈ 32.4 µg/mL)	> 128	> 128	> 128	> 128	> 128	> 128	–	–	–
[C-]#[N+]c1ccccc1/C=C(\C)c1ccccc1	64 (≈ 14 µg/mL)	> 128	4 (≈ 0.877 µg/mL)	> 128	16 (≈ 3.51 µg/mL)	8 (≈ 1.75 µg/mL)	> 128	8 (≈ 1.75 µg/mL)	> 128	–	–	–
[C-]#[N+]c1ccccc1/C=C(\CCC)c1ccccc1	16 (≈ 3.96 µg/mL)	32 (≈ 7.91 µg/mL)	8 (≈ 1.98 µg/mL)	32 (≈ 7.91 µg/mL)	16 (≈ 3.96 µg/mL)	16 (≈ 3.96 µg/mL)	16 (≈ 3.96 µg/mL)	16 (≈ 3.96 µg/mL)	32 (≈ 7.91 µg/mL)	–	–	–
[C-]#[N+]c1ccccc1/C=C(\CCCC)c1ccccc1	32 (≈ 8.36 µg/mL)	> 128	16 (≈ 4.18 µg/mL)	64 (≈ 16.7 µg/mL)	16 (≈ 4.18 µg/mL)	32 (≈ 8.36 µg/mL)	32 (≈ 8.36 µg/mL)	32 (≈ 8.36 µg/mL)	> 128	–	–	–
[C-]#[N+]c1ccccc1C=C(c1ccccc1)c1ccccc1	8 (≈ 2.25 µg/mL)	16 (≈ 4.5 µg/mL)	4 (≈ 1.13 µg/mL)	16 (≈ 4.5 µg/mL)	4 (≈ 1.13 µg/mL)	8 (≈ 2.25 µg/mL)	8 (≈ 2.25 µg/mL)	8 (≈ 2.25 µg/mL)	16 (≈ 4.5 µg/mL)	–	–	–
[C-]#[N+]c1ccccc1/C=C(\CC)c1ccc(F)cc1	16 (≈ 4.02 µg/mL)	64 (≈ 16.1 µg/mL)	8 (≈ 2.01 µg/mL)	32 (≈ 8.04 µg/mL)	8 (≈ 2.01 µg/mL)	8 (≈ 2.01 µg/mL)	16 (≈ 4.02 µg/mL)	16 (≈ 4.02 µg/mL)	32 (≈ 8.04 µg/mL)	–	–	–
[C-]#[N+]c1ccccc1/C=C(\CC)c1ccc(C(F)(F)F)cc1	–	64 (≈ 19.3 µg/mL)	8 (≈ 2.41 µg/mL)	16 (≈ 4.82 µg/mL)	–	8 (≈ 2.41 µg/mL)	–	–	32 (≈ 9.64 µg/mL)	–	–	–
[C-]#[N+]c1ccccc1/C=C(\CC)c1ccc(OC)cc1	–	> 128	4 (≈ 1.05 µg/mL)	8 (≈ 2.11 µg/mL)	4 (≈ 1.05 µg/mL)	–	–	–	16 (≈ 4.21 µg/mL)	Toxic	Toxic	Non-toxic
[C-]#[N+]c1ccccc1/C=C(\CC)c1cccc(C(F)(F)F)c1	–	–	2 (≈ 0.603 µg/mL)	8 (≈ 2.41 µg/mL)	2 (≈ 0.603 µg/mL)	4 (≈ 1.21 µg/mL)	–	4 (≈ 1.21 µg/mL)	> 128	Toxic	Toxic	Non-toxic
[C-]#[N+]c1ccccc1/C=C/c1cccc(C(F)(F)F)c1	4 (≈ 1.09 µg/mL)	–	2 (≈ 0.547 µg/mL)	8 (≈ 2.19 µg/mL)	4 (≈ 1.09 µg/mL)	2 (≈ 0.547 µg/mL)	–	4 (≈ 1.09 µg/mL)	–	Toxic	Non-toxic	Non-toxic
[C-]#[N+]c1ccccc1/C=C/c1ccc(CCCC)cc1	> 128	> 128	–	> 128	–	> 128	> 128	–	> 128	–	–	–
[C-]#[N+]c1ccccc1/C=C/c1ccc([N+](=O)[O-])cc1	4 (≈ 1 µg/mL)	16 (≈ 4 µg/mL)	4 (≈ 1 µg/mL)	8 (≈ 2 µg/mL)	–	2 (≈ 0.501 µg/mL)	–	4 (≈ 1 µg/mL)	–	Toxic	Toxic	Toxic
[C-]#[N+]c1ccccc1C=C1CCCCC1	64 (≈ 12.6 µg/mL)	> 128	4 (≈ 0.789 µg/mL)	> 128	16 (≈ 3.16 µg/mL)	8 (≈ 1.58 µg/mL)	> 128	16 (≈ 3.16 µg/mL)	> 128	–	–	–
[C-]#[N+]c1cccc(/C=C/c2ccccn2)c1	64 (≈ 13.2 µg/mL)	128 (≈ 26.4 µg/mL)	128 (≈ 26.4 µg/mL)	128 (≈ 26.4 µg/mL)	64 (≈ 13.2 µg/mL)	64 (≈ 13.2 µg/mL)	64 (≈ 13.2 µg/mL)	32 (≈ 6.6 µg/mL)	32 (≈ 6.6 µg/mL)	–	–	–
